The species named for experiment [1] is Homo sapiens. The experiment can be described thus: Particle size of HDL after incubation with the compound (0.01%). Type of experiment: functional. The essentials: (§1)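 Lipoproteins (LDL 1.019–1.063, HDL 1.063–1.21 ×10³ kg/m³) isolated from human serum by KBr/NaCl density-gradient ultracentrifugation. LDL (0.5 mg/mL) or HDL (2.0 mg/mL) incubated 10 min at room temperature in PBS pH 7.40 with 0–0.33% (w/v) agent. Size measured by photon correlation spectroscopy (120°, 632 nm, 72 s accumulation) and reported as mass-weighted mean ± standard error.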

The species entered for experiment [2] is Homo sapiens. Kind of experiment: Particle size of LDL after incubation with the compound (0.0055%). The class given is functional. The essentials: as §1

For the compound `C[C@@H]1CC[C@@]2(OC1)O[C@H]1[C@@H](O)[C@H]3[C@@H]4CC[C@H]5C[C@@H](O[C@@H]6O[C@H](CO)[C@H](O[C@@H]7O[C@H](CO)C(O)[C@H](O[C@@H]8OC[C@@H](O)[C@H](O)[C@H]8O)[C@H]7O[C@@H]7O[C@H](CO)[C@H](O)[C@H](O[C@@H]8O[C@H](CO)[C@@H](O)[C@H](O)[C@H]8O)[C@H]7O)[C@H](O)[C@H]6O)[C@H](O)C[C@]5(C)[C@H]4CC[C@]3(C)[C@H]1[C@@H]2C` (some centres not stated), the Activity entry in experiment [1] and in experiment [2] was “Increase” in each case.

The record behind these values is ChEMBL document CHEMBL1128600, “The cholesterol derivative of a triantennary galactoside with high affinity for hepatic asialoglycoprotein receptor: a potent cholesterol lowering agent” (J Med Chem, 1995).
